Test results: ChEMBL document CHEMBL4619805, “Structural Analysis of VDR Complex with ZK168281 Antagonist” (J Med Chem, 2020)
Activity calls are given as the source filed them. The calls are words filed in the database; no cut-off is given here.

Experiments:
[1] = molecular target: T1, Vitamin D3 receptor A (Danio rerio) (UniProt Q9PTN2); assay: Binding affinity to H3 region (253 to 267 residues) of zebrafish VDR LBD assessed as stabilization of structural elements by measuring increase in protection at 10 fold excess compound concentration in presence of SRC1 NR2 coactivator peptide measured at 1 mins by HDX-MS analysis
T1 sequence (whole entry): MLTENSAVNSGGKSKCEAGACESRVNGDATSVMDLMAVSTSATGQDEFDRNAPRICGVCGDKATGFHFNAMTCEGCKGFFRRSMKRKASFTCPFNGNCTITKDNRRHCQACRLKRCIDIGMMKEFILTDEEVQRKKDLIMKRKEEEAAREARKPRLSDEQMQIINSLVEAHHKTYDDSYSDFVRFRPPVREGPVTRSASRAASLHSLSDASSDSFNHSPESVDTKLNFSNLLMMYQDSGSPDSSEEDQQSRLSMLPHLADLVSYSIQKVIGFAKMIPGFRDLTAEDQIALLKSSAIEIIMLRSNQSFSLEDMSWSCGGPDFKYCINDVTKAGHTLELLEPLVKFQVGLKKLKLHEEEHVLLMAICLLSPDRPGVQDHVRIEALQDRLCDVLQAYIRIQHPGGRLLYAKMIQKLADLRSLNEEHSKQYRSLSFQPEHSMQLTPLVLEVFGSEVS
In short: (§1)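 Deuterium exchange at pH 8.0 for 60, 180, 600 or 1800 s. Quench, pepsin digestion, UPLC-MS. Per-residue deuteration corrected to a fully deuterated control; triplicates.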

[2] = molecular target: T1, Vitamin D3 receptor A (Danio rerio); assay: Binding affinity to H2 region of zebrafish VDR LBD assessed as stabilization of structural elements forming LBP at 10 fold excess compound concentration by HDX-MS analysis
In short: (§2)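 zVDR LBD (residues 156–453, 10 µM) preincubated 30 min at room temperature with tenfold ligand excess (ethanol control). D2O exchange in 50 mM Tris pH 8.0, 50 mM NaCl, 2% glycerol, 1 mM TCEP for 60–1800 s. Quench with urea/TFA, online pepsin digest, UPLC-MS. Back-exchange corrected against fully deuterated sample; triplicates.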

[3] = molecular target: T2, Vitamin D3 receptor (Homo sapiens) (UniProt P11473); assay: Antagonist activity at human VDR expressed in HEK293 EBNA cells co-expressing CYP24A1 promoter region assessed as reduction in 1,25D3-induced receptor activation at 0.1 to 1000 nM incubated for 18 hrs by luciferase reporter gene assay; type: cell-based
T2 sequence (whole entry): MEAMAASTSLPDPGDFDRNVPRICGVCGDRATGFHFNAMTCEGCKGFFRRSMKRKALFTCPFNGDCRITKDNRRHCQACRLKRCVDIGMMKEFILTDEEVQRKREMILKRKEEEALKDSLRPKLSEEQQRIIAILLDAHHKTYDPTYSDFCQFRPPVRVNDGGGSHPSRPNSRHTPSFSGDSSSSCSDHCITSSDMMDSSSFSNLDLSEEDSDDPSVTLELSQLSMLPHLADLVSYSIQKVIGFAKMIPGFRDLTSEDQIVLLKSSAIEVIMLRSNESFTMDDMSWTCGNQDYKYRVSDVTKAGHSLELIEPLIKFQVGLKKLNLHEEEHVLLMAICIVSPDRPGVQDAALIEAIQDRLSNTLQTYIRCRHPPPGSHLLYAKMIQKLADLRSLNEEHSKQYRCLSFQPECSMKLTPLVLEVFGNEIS
In short: (§3)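 HEK293 EBNA cells, in 5% charcoal-treated FCS for 48 h, co-transfected by jetPEI with full-length hVDR, firefly luciferase under the human CYP24A1 proximal promoter (-414 to -64), and Renilla. 6 h later, 10 nM 1,25D3 ± compound (0.1–1000 nM) added for 18 h. Lysate luciferase normalized to Renilla; triplicate, mean ± SD.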

[4] = molecular target: T1, Vitamin D3 receptor A (Danio rerio); assay: Binding affinity to H12 region of zebrafish VDR LBD assessed as stabilization of structural elements forming LBP at 10 fold excess compound concentration by HDX-MS analysis; in short: as §2
[5] = molecular target: T2, Vitamin D3 receptor (Homo sapiens); assay: Antagonist activity at human VDR expressed in HEK293 EBNA cells co-expressing CYP24A1 promoter region assessed as reduction in 1,25D3-induced receptor activation at 0.1 to 1000 nM incubated for 18 hrs by luciferase reporter gene assay relative to control; type: cell-based; parameters: scale not given: the % may be the effect or the level left; in short: as §3
[6] = molecular target: T1, Vitamin D3 receptor A (Danio rerio); assay: Binding affinity to H10 to H11 region (416 to 437 residues) of zebrafish VDR LBD assessed as stabilization of structural elements by measuring increase in protection at 10 fold excess compound concentration in presence of SRC1 NR2 coactivator peptide measured at 1 mins by HDX-MS analysis; in short: as §1
[7] = molecular target: T1, Vitamin D3 receptor A (Danio rerio); assay: Binding affinity to H12 region of zebrafish VDR LBD assessed as stabilization of structural elements at 10 fold excess compound concentration in presence of SRC1 NR2 coactivator peptide by HDX-MS analysis; in short: as §1
[8] = molecular target: T1, Vitamin D3 receptor A (Danio rerio); assay: Binding affinity to H5 region (290 to 297 residues) of zebrafish VDR LBD assessed as destabilization of structural elements by measuring deprotection at 10 fold excess compound concentration in presence of SRC1 NR2 coactivator peptide measured at 1 mins by HDX-MS analysis relative to 1,25D3
[9] = molecular target: T1, Vitamin D3 receptor A (Danio rerio); assay: Binding affinity to H1 region of zebrafish VDR LBD assessed as stabilization of structural elements forming LBP at 10 fold excess compound concentration by HDX-MS analysis; in short: as §2
[10] = molecular target: T1, Vitamin D3 receptor A (Danio rerio); assay: Binding affinity to H3 and H7 region of zebrafish VDR LBD assessed as stabilization of structural elements by measuring increase in protection at 10 fold excess compound concentration in presence of SRC1 NR2 coactivator peptide measured at 1 mins by HDX-MS analysis; in short: as §1
[11] = molecular target: T1, Vitamin D3 receptor A (Danio rerio); assay: Binding affinity to H6 to H7 region (322 to 344 residues) of zebrafish VDR LBD assessed as stabilization of structural elements by measuring increase in protection at 10 fold excess compound concentration in presence of SRC1 NR2 coactivator peptide measured at 1 mins by HDX-MS analysis; in short: as §1
[12] = molecular target: T1, Vitamin D3 receptor A (Danio rerio); assay: Antagonist activity at full-length zebrafish VDR expressed in rat IEC18 cells co-expressing CYP24A1 promoter region assessed as reduction in 1,25D3-induced receptor activation at 1 to 1000 nM incubated for 24 hrs by luciferase reporter gene assay
[13] = molecular target: T1, Vitamin D3 receptor A (Danio rerio); assay: Binding affinity to H10 region (416 to 426 residues) of zebrafish VDR LBD assessed as stabilization of structural elements at 10 fold excess compound concentration in presence of SRC1 NR2 coactivator peptide measured at 3 and 10 mins by HDX-MS analysis
In short: (§4)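 Deuterium exchange ran for 60, 180, 600 or 1800 s in D₂O buffer (50 mM Tris pH 8.0, 50 mM NaCl, 2% glycerol, 1 mM TCEP). Quench with urea/TFA, then online pepsin digestion and UPLC-MS. Uptake corrected for back exchange against a fully deuterated control. Triplicates.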

[14] = molecular target: T1, Vitamin D3 receptor A (Danio rerio); assay: Binding affinity to zebrafish VDR LBD assessed as stabilization of structural elements forming LBP at 10 fold excess compound concentration by HDX-MS analysis
In short: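 zVDR LBD (10 µM) incubated 30 min at room temperature with ten-fold ligand excess, ethanol as control. D₂O exchange for 60, 180, 600 or 1800 s in 50 mM Tris pH 8.0, 50 mM NaCl, 2% glycerol, 1 mM TCEP. Quench with 3 M urea/0.1% TFA, then pepsin column digestion and UPLC-MS. Back-exchange corrected using a fully deuterated sample. Triplicate reactions.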

[15] = molecular target: T1, Vitamin D3 receptor A (Danio rerio); assay: Binding affinity to H12 region (440 to 445 residues) of zebrafish VDR LBD assessed as stabilization of structural elements by measuring increase in protection at 10 fold excess compound concentration in presence of SRC1 NR2 coactivator peptide measured at 1 mins by HDX-MS analysis; in short: as §4

With `C=C1/C(=C\C=C2/CCC[C@]3(C)[C@@H]([C@H](C)/C=C/[C@@H](O)C4(/C=C/C(=O)OCC)CC4)CC[C@@H]23)C[C@@H](O)C[C@@H]1O` the Activity [1] was “Active”, the Activity [2] was “Active” and the inhibition [3] was “Dose-dependent effect”. For the same compound, the Activity [4] was “inactive”, the Activity [5] was less than 60% and the Activity [6] was “Active”. For the same compound, the Activity [7] was “inactive”, the Activity [8] was greater than 30% and the Activity [9] was “Active”. For the same compound, the Activity [10] was less than 80%, the Activity [11] was “Active” and the inhibition [12] was “Active”.
For `C=C1/C(=C\C=C2/CCC[C@]3(C)[C@@H]([C@H](C)CCCC(C)(C)O)CC[C@@H]23)C[C@@H](O)C[C@@H]1O`, the Activity [13] was “Active”, the Activity [14] was “Active” and the Activity [4] was “inactive”. For the same compound, the Activity [15] was 30 to 40%.
